# Reference: ChEMBL document CHEMBL4765248, “Design, synthesis, biological evaluation and molecular docking study of novel thieno[3,2-d]pyrimidine derivatives as potent FAK inhibitors” (Eur J Med Chem, 2020)
# Key:
# [1] = target: RAC-alpha serine/threonine-protein kinase (Homo sapiens) (UniProt P31749); assay: Inhibition of His-tagged human full length AKT1 expressed in baculovirus expression system at 1 uM by Selectscreen kinase assay
# Outline: (§1)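 Single-point screen at 1 μM final against a panel of 25 kinases using a commercial profiling service; mean of three independent experiments each run in triplicate.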
# [2] = target: Tyrosine-protein kinase BTK (Homo sapiens) (UniProt Q06187); assay: Inhibition of His-tagged full length, recombinant human BTK expressed in baculovirus expression system at 1 uM by Selectscreen kinase assay; outline: as §1
# [3] = target: Serine/threonine-protein kinase Chk1 (Homo sapiens) (UniProt O14757); assay: Inhibition of His-tagged full length human CHK1 expressed in baculovirus expression system at 1 uM by Selectscreen kinase assay; outline: as §1
# [4] = target: Inhibitor of nuclear factor kappa-B kinase subunit epsilon (Homo sapiens) (UniProt Q14164); assay: Inhibition of GST-tagged full length human IKK epsilon expressed in baculovirus expression system at 1 uM by Selectscreen kinase assay; outline: as §1
# [5] = target: Mast/stem cell growth factor receptor Kit (Homo sapiens) (UniProt P10721); assay: Inhibition of His-tagged human KIT cytoplasmic domain expressed in baculovirus expression system at 1 uM by Selectscreen kinase assay; outline: as §1
# [6] = target: Dual specificity mitogen-activated protein kinase kinase 1 (Homo sapiens) (UniProt Q02750); assay: Inhibition of His-tagged full length human MEK1 expressed in baculovirus expression system at 1 uM by Selectscreen kinase assay; outline: as §1
# [7] = target: Serine/threonine-protein kinase mTOR (Homo sapiens) (UniProt P42345); assay: Inhibition of GST-tagged partial length human mTOR catalytic domain (1360-2549 residues) expressed in baculovirus expression system at 1 uM by Selectscreen kinase assay; outline: as §1
# [8] = target: Serine/threonine-protein kinase PAK 1 (Homo sapiens) (UniProt Q13153); assay: Inhibition of GST-tagged full length human PAK1 expressed in baculovirus expression system at 1 uM by Selectscreen kinase assay; outline: as §1
# Homo sapiens = species: Homo sapiens; assay: Inhibition of His-tagged human PKA catalytic domain expressed in Escherichia coli expression system at 1 uM by Selectscreen kinase assay; outline: as §1
# [9] = target: Tyrosine-protein kinase ZAP-70 (Homo sapiens) (UniProt P43403); assay: Inhibition of His-tagged full-length recombinant human ZAP-70 expressed in baculovirus expression system at 1 uM by Selectscreen kinase assay; outline: as §1
# MDA-MB-231 [10] = assay: Induction of apoptosis in human MDA-MB-231 cells assessed as early apoptotic cells at 0.1 uM incubated for 48 hrs by Annexin V-FITC/PI staining based flow cytometric analysis (reference value: 1.58%); assay type: functional
# MDA-MB-231 [11] = assay: Induction of apoptosis in human MDA-MB-231 cells assessed as necrotic cells at 0.1 uM incubated for 48 hrs by Annexin V-FITC/PI staining based flow cytometric analysis (reference value: 1.08%); assay type: functional
# MDA-MB-231 [12] = assay: Induction of apoptosis in human MDA-MB-231 cells assessed as viable cells at 0.4 uM incubated for 48 hrs by Annexin V-FITC/PI staining based flow cytometric analysis (reference value: 95.84%); assay type: functional; settings: read-out: Activity
# MDA-MB-231 [13] = assay: Induction of cell cycle arrest in human MDA-MB-231 cells assessed as accumulation of cells at S phase at 0.1 uM measured after 48 hrs by PI staining based flow cytometry method (reference value: 39.17%); assay type: functional
# MDA-MB-231 [14] = assay: Induction of cell cycle arrest in human MDA-MB-231 cells assessed as accumulation of cells at G2/M phase at 0.2 uM measured after 48 hrs by PI staining based flow cytometry method (reference value: 17.40%); assay type: functional
# MDA-MB-231 [15] = assay: Induction of cell cycle arrest in human MDA-MB-231 cells assessed as accumulation of cells at G0/G1 phase at 0.4 uM measured after 48 hrs by PI staining based flow cytometry method (reference value: 43.43%); assay type: functional
# MDA-MB-231 [16] = assay: Inhibition of cell migration in human MDA-MB-231 cells at 0.15 to 0.6 uM by wound healing assay; assay type: functional, cell-based; settings: dose 0.15-0.6 µM, time 24-48 hrs, TDE = time-dependent effect
# Outline: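 MDA-MB-231 cells (2×10^6/well) were grown to confluence and the monolayer was scratched with a pipette tip. Cells were washed with PBS, kept in serum-free medium and treated with DMSO or compound at 0.15, 0.3 or 0.6 μM for 48 h. Wound closure was photographed by inverted microscope at 24 and 48 h.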
# [17] = Metabolic stability in rat liver microsomes assessed as parent compound remaining at 1 uM measured after 60 mins in presence of NADPH by LC-MS/MS analysis; assay type: ADME, Microsome; settings: read-out: Stabilty
# Outline: (§2)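 Rat liver microsomes (0.5 mg/mL) were incubated at 37 °C with 1 μM compound in 100 mM potassium phosphate, pH 7.4, with 10 mM MgCl2. Reaction was started with prewarmed NADPH cofactor and sampled at 0, 5, 10, 20, 30 and 60 min. Protein was precipitated with cold acetonitrile and supernatants analysed by LC-MS/MS to give half-life, 1 h remaining and intrinsic clearance.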
# [18] = Intrinsic clearance in rat liver microsomes at 1 uM measured after 60 mins in presence of NADPH by LC-MS/MS analysis; assay type: ADME, Microsome; settings: read-out: CLH; outline: as §2
# A549 [19] = assay: Antiproliferative activity against human A549 cells assessed as cell viability at 0.1 uM measured after 48 hrs by MTT assay (reference value: 100%); assay type: functional; settings: read-out: Activity
# A549 [20] = assay: Antiproliferative activity against human A549 cells assessed as cell viability at 0.1 uM measured after 72 hrs by MTT assay (reference value: 100%); assay type: functional; settings: read-out: Activity
# A549 [21] = assay: Antiproliferative activity against human A549 cells assessed as cell viability at 2.5 uM measured after 48 hrs by MTT assay (reference value: 100%); assay type: functional; settings: read-out: Activity
# MDA-MB-231 [22] = assay: Antiproliferative activity against human MDA-MB-231 cells assessed as cell viability at 0.5 uM measured after 48 hrs by MTT assay (reference value: 100%); assay type: functional; settings: read-out: Activity
# MDA-MB-231 [23] = assay: Antiproliferative activity against human MDA-MB-231 cells assessed as cell viability at 0.5 uM measured after 72 hrs by MTT assay (reference value: 100%); assay type: functional; settings: read-out: Activity
# Inhibitor of nuclear factor kappa-B kinase subunit epsilon (Homo sapiens), sequence (Q14164 whole entry, the tested form may be a part): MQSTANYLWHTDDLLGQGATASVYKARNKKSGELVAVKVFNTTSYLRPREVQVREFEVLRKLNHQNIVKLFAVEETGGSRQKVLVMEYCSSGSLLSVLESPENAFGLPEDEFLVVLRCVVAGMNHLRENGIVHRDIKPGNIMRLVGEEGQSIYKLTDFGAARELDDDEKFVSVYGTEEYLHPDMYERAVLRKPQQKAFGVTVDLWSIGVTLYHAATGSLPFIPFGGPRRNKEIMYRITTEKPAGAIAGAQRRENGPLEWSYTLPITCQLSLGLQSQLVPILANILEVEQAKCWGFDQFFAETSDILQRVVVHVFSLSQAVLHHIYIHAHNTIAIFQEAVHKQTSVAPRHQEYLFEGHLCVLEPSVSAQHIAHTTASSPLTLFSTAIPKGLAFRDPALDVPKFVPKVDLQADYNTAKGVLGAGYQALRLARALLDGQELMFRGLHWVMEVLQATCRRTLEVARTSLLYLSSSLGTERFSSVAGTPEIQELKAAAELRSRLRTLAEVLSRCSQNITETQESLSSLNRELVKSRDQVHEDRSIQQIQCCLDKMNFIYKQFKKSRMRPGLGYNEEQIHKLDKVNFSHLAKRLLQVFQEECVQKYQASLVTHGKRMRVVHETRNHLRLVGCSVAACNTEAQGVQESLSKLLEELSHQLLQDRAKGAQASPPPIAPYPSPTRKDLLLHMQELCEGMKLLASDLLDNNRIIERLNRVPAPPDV
# Tyrosine-protein kinase ZAP-70 (Homo sapiens), sequence (P43403 whole entry): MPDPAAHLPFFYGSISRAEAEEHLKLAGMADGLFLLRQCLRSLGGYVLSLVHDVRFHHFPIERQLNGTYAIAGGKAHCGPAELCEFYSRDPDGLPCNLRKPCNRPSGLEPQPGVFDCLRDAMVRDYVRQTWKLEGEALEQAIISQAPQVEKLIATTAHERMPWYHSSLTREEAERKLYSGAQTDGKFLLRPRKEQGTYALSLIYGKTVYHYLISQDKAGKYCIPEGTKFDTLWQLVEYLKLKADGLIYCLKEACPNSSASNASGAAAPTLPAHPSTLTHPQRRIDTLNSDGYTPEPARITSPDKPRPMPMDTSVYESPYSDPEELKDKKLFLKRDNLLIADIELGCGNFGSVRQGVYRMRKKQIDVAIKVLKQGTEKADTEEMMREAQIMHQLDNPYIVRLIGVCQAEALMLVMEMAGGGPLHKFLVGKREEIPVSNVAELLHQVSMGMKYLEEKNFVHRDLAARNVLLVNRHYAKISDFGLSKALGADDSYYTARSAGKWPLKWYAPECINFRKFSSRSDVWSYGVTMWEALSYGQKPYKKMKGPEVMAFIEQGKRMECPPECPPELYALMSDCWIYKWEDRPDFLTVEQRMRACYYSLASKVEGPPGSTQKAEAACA
# RAC-alpha serine/threonine-protein kinase (Homo sapiens), sequence (P31749 whole entry): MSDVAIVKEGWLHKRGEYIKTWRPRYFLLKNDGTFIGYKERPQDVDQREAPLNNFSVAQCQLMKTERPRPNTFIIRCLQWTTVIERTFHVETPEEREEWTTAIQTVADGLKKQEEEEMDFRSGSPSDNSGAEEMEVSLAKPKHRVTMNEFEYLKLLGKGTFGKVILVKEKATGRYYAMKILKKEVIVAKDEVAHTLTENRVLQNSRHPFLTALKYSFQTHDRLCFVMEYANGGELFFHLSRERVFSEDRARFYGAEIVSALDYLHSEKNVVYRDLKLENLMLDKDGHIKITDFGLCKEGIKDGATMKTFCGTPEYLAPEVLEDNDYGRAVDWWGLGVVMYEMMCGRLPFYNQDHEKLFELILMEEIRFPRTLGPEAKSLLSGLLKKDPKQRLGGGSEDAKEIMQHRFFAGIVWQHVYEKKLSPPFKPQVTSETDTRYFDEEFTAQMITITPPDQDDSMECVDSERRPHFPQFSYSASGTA
# Dual specificity mitogen-activated protein kinase kinase 1 (Homo sapiens), sequence (Q02750 whole entry, the tested form may be a part): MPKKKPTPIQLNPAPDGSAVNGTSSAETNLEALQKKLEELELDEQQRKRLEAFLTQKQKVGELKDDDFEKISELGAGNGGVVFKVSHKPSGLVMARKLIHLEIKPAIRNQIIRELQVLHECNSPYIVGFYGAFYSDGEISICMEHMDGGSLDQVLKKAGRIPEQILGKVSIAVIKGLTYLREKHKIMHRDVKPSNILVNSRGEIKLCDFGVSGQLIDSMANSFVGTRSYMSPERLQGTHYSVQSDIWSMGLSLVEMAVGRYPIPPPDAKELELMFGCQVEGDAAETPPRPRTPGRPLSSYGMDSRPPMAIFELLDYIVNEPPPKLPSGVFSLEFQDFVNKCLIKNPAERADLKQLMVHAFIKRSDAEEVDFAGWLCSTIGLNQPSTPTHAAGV
# Tyrosine-protein kinase BTK (Homo sapiens), sequence (Q06187 whole entry): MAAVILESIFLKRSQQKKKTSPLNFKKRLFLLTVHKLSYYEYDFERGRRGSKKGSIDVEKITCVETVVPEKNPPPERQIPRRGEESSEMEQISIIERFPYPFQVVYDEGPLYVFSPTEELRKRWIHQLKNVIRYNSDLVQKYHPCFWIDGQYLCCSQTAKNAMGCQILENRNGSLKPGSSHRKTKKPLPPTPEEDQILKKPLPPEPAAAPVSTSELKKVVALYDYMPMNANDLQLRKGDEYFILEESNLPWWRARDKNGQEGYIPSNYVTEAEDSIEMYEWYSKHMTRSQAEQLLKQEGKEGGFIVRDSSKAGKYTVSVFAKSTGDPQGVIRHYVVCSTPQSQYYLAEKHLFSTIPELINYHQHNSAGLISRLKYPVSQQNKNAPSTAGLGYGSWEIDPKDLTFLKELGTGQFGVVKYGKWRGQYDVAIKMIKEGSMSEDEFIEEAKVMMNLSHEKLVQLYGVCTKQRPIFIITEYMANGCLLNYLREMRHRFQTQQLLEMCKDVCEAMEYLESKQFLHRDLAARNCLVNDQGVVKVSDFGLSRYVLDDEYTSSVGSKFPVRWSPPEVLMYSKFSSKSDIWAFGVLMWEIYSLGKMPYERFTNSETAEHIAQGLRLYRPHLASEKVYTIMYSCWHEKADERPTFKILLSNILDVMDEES
# Serine/threonine-protein kinase Chk1 (Homo sapiens), sequence (O14757 whole entry): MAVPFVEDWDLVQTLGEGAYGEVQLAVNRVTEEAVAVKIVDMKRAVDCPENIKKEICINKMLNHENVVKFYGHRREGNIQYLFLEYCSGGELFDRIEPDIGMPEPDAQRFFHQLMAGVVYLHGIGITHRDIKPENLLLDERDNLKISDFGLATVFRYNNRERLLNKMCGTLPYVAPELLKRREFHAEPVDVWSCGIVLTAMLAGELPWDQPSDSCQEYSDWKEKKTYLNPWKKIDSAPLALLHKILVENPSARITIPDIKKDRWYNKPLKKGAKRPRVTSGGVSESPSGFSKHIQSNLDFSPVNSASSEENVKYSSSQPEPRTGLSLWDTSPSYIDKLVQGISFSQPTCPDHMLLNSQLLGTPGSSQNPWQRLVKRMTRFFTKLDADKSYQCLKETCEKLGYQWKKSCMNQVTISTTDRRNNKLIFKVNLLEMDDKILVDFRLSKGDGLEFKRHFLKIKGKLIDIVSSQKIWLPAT
# Mast/stem cell growth factor receptor Kit (Homo sapiens), sequence (P10721 whole entry, the tested form may be a part): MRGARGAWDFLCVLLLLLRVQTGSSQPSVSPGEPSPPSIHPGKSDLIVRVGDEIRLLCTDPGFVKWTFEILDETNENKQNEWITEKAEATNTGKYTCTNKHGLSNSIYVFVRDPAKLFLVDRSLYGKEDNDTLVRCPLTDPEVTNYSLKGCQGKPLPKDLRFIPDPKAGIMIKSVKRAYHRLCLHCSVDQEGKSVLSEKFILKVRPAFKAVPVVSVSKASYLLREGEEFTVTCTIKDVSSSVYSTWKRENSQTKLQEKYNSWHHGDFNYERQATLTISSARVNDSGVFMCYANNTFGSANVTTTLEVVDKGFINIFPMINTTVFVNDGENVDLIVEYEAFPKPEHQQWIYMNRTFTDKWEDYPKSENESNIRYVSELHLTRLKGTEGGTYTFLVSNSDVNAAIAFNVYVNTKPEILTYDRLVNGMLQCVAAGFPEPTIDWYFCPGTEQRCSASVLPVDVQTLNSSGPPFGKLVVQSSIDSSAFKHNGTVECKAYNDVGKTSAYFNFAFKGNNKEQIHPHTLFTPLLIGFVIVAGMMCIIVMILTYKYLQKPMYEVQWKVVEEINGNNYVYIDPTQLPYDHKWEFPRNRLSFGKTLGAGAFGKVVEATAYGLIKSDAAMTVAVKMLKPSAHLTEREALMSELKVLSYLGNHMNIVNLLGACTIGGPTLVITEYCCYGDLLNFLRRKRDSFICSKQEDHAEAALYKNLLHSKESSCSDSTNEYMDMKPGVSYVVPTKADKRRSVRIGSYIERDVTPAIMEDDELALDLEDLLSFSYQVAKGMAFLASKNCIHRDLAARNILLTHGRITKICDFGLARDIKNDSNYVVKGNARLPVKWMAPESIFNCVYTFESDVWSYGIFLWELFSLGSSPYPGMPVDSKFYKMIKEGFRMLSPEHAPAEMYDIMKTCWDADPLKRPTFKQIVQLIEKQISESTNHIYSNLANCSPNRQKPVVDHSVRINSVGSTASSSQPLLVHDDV
# Serine/threonine-protein kinase PAK 1 (Homo sapiens), sequence (Q13153 whole entry, the tested form may be a part): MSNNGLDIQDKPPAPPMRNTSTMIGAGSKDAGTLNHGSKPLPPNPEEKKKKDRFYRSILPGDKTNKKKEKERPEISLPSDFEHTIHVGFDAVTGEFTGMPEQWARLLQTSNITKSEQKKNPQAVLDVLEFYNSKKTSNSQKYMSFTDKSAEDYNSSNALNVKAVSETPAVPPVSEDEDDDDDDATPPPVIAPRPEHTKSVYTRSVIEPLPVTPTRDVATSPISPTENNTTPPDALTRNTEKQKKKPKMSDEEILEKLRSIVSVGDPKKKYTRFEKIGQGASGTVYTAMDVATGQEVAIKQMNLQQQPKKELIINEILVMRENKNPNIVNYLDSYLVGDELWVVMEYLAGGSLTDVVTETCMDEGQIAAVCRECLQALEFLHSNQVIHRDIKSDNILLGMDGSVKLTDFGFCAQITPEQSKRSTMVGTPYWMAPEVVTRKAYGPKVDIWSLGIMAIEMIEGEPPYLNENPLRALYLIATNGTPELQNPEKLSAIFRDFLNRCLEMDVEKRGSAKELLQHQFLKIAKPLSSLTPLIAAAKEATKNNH
compound,measurement,setting,value
COc1ccccc1-c1csc2cnc(Nc3ccc(C(=O)NC4CCNCC4)c(F)c3)nc12,inhibition,[1],15%
same,inhibition,[2],88%
same,inhibition,[3],38%
same,inhibition,[4],66%
same,inhibition,[5],41%
same,inhibition,[6],27%
same,inhibition,[7],2%
same,inhibition,[8],67%
same,inhibition,Homo sapiens,63%
same,inhibition,[9],6%
same,Activity,MDA-MB-231 [10],7.21%
same,Activity,MDA-MB-231 [11],2.97%
same,viability at 0.4 µM,MDA-MB-231 [12],53.8%
same,Activity,MDA-MB-231 [13],41.96%
same,Activity,MDA-MB-231 [14],9.49%
same,Activity,MDA-MB-231 [15],56.27%
same,inhibition,MDA-MB-231 [16],Tde
same,"remaining at 1 h, 1 µM",[17],72.4%
same,microsomal CLint at 1 µM,[18],10.4 µL/min/mg
same,viability at 0.1 µM,A549 [19],78.7%
same,viability at 0.1 µM,A549 [20],66.9%
same,viability at 2.5 µM,A549 [21],31%
same,viability at 0.5 µM,MDA-MB-231 [22],40.7%
same,viability at 0.5 µM,MDA-MB-231 [23],31%
